The values below come from PMC7891373 (Clinical Pharmacology in Drug Development, 2020).

The conditions of series [1]: cited from earlier work.
The subject of the next series is CYP2C9. To be noted: in vitro; cited from earlier work.
Series [2] is classed as in vivo, human. The settings on record: single oral dose, fasted; for AUC / AUC(0-t) / half-life / Tmax: male, human, plasma, po; for AUC: AUC0‐∞; for AUC(0-t): AUClast, AUC24h; for Tmax: n=24, median (min-max). The gist of the method:
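Healthy Japanese men aged 20–45 y with BMI 18.5 to <30.0 kg/m2, in an open-label randomized 2-period crossover. The 25-mg cohort was split into tablet→capsule and capsule→tablet sequences of 12, each a single fasted oral dose, with a washout of at least 28 days. Venous blood was drawn predose and 0.25–24 h post-dose. Plasma test compound was measured by validated LC-MS/MS (LLOQ 10.0 ng/mL). Parameters came from individual concentration-time profiles (AUClast = AUC24h), giving tablet/capsule geometric mean ratios.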

Series [3] can be described thus: Safety and tolerability assessment in the phase 1 study. Type of series: in vivo, human. To be noted: single oral dose 25 or 50 mg, tablet and capsule. A digest of the protocol: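 Healthy Japanese men received single fasted oral 25- or 50-mg tablet and capsule doses in a crossover design, confined at the site around each dose. The safety set was all subjects given at least 1 dose. Adverse events were assessed by clinical interview, physical examination, 12-lead ECG and routine laboratory tests from start of treatment to end of follow-up. Each was coded by MedDRA 17.0 (Japanese) and graded for severity, seriousness and causality.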

The subject of the next series is CYP2C8. To be noted: in vitro; cited from earlier work.

Molecules are shown by their SMILES. Where two headings read alike, the source gives them in different places. Marks after values point to notes of the source that are not given here.

For the compound `Cc1nc(Cl)c(-c2noc(-c3cc(O)c(O)c([N+](=O)[O-])c3)n2)c(C)c1Cl` [BIA 9–1079], the half-life of metabolite entry in series [1] (not assessed in this study) is given as “short”.

On to `Cc1c(Cl)c(C)[n+]([O-])c(Cl)c1-c1noc(-c2cc(OS(=O)(=O)O)c(O)c([N+](=O)[O-])c2)n1` [BIA 9–1103], for which the half-life of metabolite result in series [1] (especially following repeated dosing) is on record as “relatively long”.

Take `Cc1c(Cl)c(C)[n+]([O-])c(Cl)c1-c1noc(-c2cc(O)c(O)c([N+](=O)[O-])c2)n1` [Opicapone]: the CYP2C9 inhibition entry with CYP2C9 is given as “weak, reversible inhibitor”. In addition, the AUC amounted to 2530 ± 581 ng·h/mL in series [2] (25 mg, opicapone 25 mg tablet, n=23, mean ± SD) and 4210 ± 1620 ng·h/mL in series [2] (50 mg, opicapone 50 mg capsule, n=23, mean ± SD). The AUC(0-t) in series [2] (25 mg, opicapone 25 mg tablet, n=24, mean ± SD) came out at 2480 ± 586 ng·h/mL; in series [2] (50 mg, opicapone 50 mg capsule, n=24, mean ± SD) it was 4080 ± 1650 ng·h/mL. Further, the half-life was 0.729 ± 0.173 h in series [2] (25 mg, t1/2, opicapone 25 mg tablet, n=23, mean ± SD) and 1.18 ± 0.477 h in series [2] (50 mg, t1/2, opicapone 50 mg capsule, n=23, mean ± SD). Besides, the Tmax in series [2] (25 mg, opicapone 25 mg tablet) amounted to 2 h; in series [2] (50 mg, opicapone 50 mg capsule) it was 2 h. For the same compound, the CL/F in series [2] (opicapone 25 mg capsule, n=24, mean ± SD) is recorded as 12.9 ± 5.31 L/h; in series [2] (opicapone 25 mg tablet, n=23, mean ± SD), 10.6 ± 3.50 ^b L/h; in series [2] (opicapone 50 mg capsule, n=23, mean ± SD), 13.6 ± 5.09 ^b L/h; in series [2] (opicapone 50 mg tablet, n=23, mean ± SD), 10.4 ± 3.20 L/h. Besides, the “Geometric Mean Ratio (Tablets/Capsules) of AUC0‐∞” value came to 1.19 in series [2] (opicapone 25 mg, n=24) and 1.27 in series [2] (opicapone 50 mg, n=23). For the same compound, the “Geometric Mean Ratio (Tablets/Capsules) of AUClast” value came to 1.18 in series [2] (opicapone 25 mg, n=24) and 1.28 in series [2] (opicapone 50 mg, n=24). Besides, the “Geometric Mean Ratio (Tablets/Capsules) of Cmax” value worked out at 1.24 in series [2] (opicapone 25 mg, n=24) and 1.42 in series [2] (opicapone 50 mg, n=24). Further, in series [3] (any group, study period), the Serious adverse events result was “no serious adverse events”. For the same compound, the Tolerability result in series [3] (healthy Japanese subjects) is given as “well tolerated”. For the same compound, the CYP2C8 inhibition result in the series on CYP2C8 is “weak, reversible inhibitor”.

Usually AUC stands for concentration integrated over time. The term AUC(0-t) denotes exposure summed from dosing to a finite time, without extrapolation to infinity. For orientation: half-life means the time needed for the level to fall by half in the phase considered. Low readings indicate rapid decline, high ones slow decline. As usually defined, the Tmax is the time at which the peak concentration occurs. A word on the CL/F: it is clearance divided by bioavailability, as obtained after extravascular dosing.
